# Source: ChEMBL document CHEMBL1155718, “The complestatins as HIV-1 integrase inhibitors. Efficient isolation, structure elucidation, and inhibitory activities of isocomplestatin, chloropeptin I, new complestatins, A and B, and acid-hydrolysis products of chloropeptin I” (J Nat Prod, 2001)
# pIC50: −log10 of the molar value.
# Legend:
# [1] = test system: Human immunodeficiency virus 1; test: Antiviral activity against HIV1 assessed as inhibition of viral spread in infected cells; assay type: functional
# Procedure, shortened: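 HIV-1 multiple-cycle replication (viral spread) assay in cell culture. Inhibition was expressed as IC95, and in some cases also as IC50.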
# [2] = molecular target: T1, Human immunodeficiency virus type 1 integrase (Human immunodeficiency virus 1, UniProt Q7ZJM1); test: Inhibition of HIV1 integrase 3' processing/strand transfer coupled activity
# T1 sequence (Q7ZJM1 whole entry): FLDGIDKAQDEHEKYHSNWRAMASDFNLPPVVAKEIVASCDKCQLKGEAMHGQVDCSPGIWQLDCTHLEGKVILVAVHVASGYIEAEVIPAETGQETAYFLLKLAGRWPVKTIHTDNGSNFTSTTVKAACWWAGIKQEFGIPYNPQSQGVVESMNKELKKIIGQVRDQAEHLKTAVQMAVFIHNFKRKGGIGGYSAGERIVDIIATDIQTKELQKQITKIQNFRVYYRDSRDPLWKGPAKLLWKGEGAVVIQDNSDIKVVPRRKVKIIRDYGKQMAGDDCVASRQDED
# Procedure, shortened: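 In vitro assay with recombinant HIV-1 integrase that recapitulates the staged integration process, measuring coupled 3′-processing and strand transfer. IC50 was reported.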
# [3] = molecular target: T1, Human immunodeficiency virus type 1 integrase; test: Inhibition of HIV1 integrase strand transfer activity
# Procedure, shortened: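 Staged strand transfer assay using complexes preassembled on viral donor DNA with recombinantly expressed HIV-1 integrase. IC50 was reported.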
# [4] = molecular target: T1, Human immunodeficiency virus type 1 integrase; test: Inhibition of disintegration activity of HIV1 integrase catalytic core domain (50 to 212)
# Procedure, shortened: (§1)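 Disintegration activity was measured with both full-length HIV-1 integrase and its catalytic core domain (amino acids 50-212). IC50 was reported.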
# [5] = test system: Human immunodeficiency virus; test: Antiviral activity against HIV PIC; assay type: functional, organism-based; conditions: Human immunodeficiency virus 1, PIC
# Procedure, shortened: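 Preintegration complexes were isolated from HIV-1-infected cells and tested for integration activity in vitro. IC50 was reported.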
# [6] = Inhibition of HIV1 recombinant gp120/CD4 interaction by ELISA
# [7] = molecular target: T1, Human immunodeficiency virus type 1 integrase; test: Inhibition of disintegration activity of HIV1 intact integrase; procedure, shortened: as §1
# [8] = molecular target: T1, Human immunodeficiency virus type 1 integrase; test: Inhibition of integration activity of HIV1 intact integrase
# [9] = test system: Human immunodeficiency virus; test: Antiviral activity against HIV; assay type: functional, organism-based; conditions: Human immunodeficiency virus 1
Structure (SMILES),pIC50 [2],pIC50 [3],IC95 [1],other results
CN[C@@H](Cc1ccc(Oc2cc3cc(c2O)-c2cccc4c(c[nH]c24)C[C@@H](N)C(=O)N[C@H](c2cc(Cl)c(O)c(Cl)c2)C(=O)N[C@H]3C(=O)O)cc1)C(=O)O,4.55,< 4.00,,
CN1C(=O)[C@@H](c2cc(Cl)c(O)c(Cl)c2)NC(=O)[C@@H]2NC(=O)[C@@H](c3cc(Cl)c(O)c(Cl)c3)NC(=O)[C@H](NC(=O)C(=O)c3cc(Cl)c(O)c(Cl)c3)Cc3c[nH]c4c(cccc34)-c3cc2cc(c3O)Oc2ccc(cc2)C[C@H]1C(=O)O,6.22,5.10,5 µM,
CN(C(=O)[C@H](N)c1cc(Cl)c(O)c(Cl)c1)[C@@H](Cc1ccc(Oc2cc3cc(c2O)-c2cccc4c(c[nH]c24)C[C@@H](N)C(=O)N[C@H](c2cc(Cl)c(O)c(Cl)c2)C(=O)N[C@H]3C(=O)O)cc1)C(=O)O,5.11,4.07,,
CN[C@@H](Cc1ccc(Oc2cc3cc(c2O)-c2cccc4c(c[nH]c24)C[C@@H](N)C(=O)N[C@H](c2cc(Cl)c(O)c(Cl)c2)C(=O)N[C@H]3C(=O)N[C@@H](C(=O)O)c2cc(Cl)c(O)c(Cl)c2)cc1)C(=O)O,5.42,4.35,,
CN1C(=O)[C@@H](c2cc(Cl)c(O)c(Cl)c2)NC(=O)[C@@H]2NC(=O)[C@@H](c3cc(Cl)c(O)c(Cl)c3)NC(=O)[C@H](NC(=O)C(=O)c3cc(Cl)c(O)c(Cl)c3)CC3(O)C(=O)Nc4cc(ccc43)-c3cc2cc(c3O)Oc2ccc(cc2)C[C@H]1C(=O)N[C@@H](C(=O)O)c1ccc(O)cc1 (stereo partly drawn) [COMPLESTATIN B],5.77,4.90,,
CN1C(=O)[C@@H](c2cc(Cl)c(O)c(Cl)c2)NC(=O)[C@@H]2NC(=O)[C@@H](c3cc(Cl)c(O)c(Cl)c3)NC(=O)[C@H](NC(=O)C(=O)c3cc(Cl)c(O)c(Cl)c3)CC3C(=O)Nc4cc(ccc43)-c3cc2cc(c3O)Oc2ccc(cc2)C[C@H]1C(=O)N[C@@H](C(=O)O)c1ccc(O)cc1 (stereo partly drawn) [COMPLESTATINS A],6.10,4.90,,

# These reach a higher pIC50 [2]. Values come first.
pIC50 [2],pIC50 [3],Structure (SMILES),IC95 [1],other results
6.30,5.22,CN1C(=O)[C@@H](c2cc(Cl)c(O)c(Cl)c2)NC(=O)[C@@H]2NC(=O)[C@@H](c3cc(Cl)c(O)c(Cl)c3)NC(=O)[C@H](N)Cc3c[nH]c4c(cccc34)-c3cc2cc(c3O)Oc2ccc(cc2)C[C@H]1C(=O)O,7.5 µM,
6.70,5.40,CN1C(=O)[C@@H](c2cc(Cl)c(O)c(Cl)c2)NC(=O)[C@@H]2NC(=O)[C@@H](c3cc(Cl)c(O)c(Cl)c3)NC(=O)[C@H](NC(=O)C(=O)c3cc(Cl)c(O)c(Cl)c3)Cc3c[nH]c4cc(ccc34)-c3cc2cc(c3O)Oc2ccc(cc2)C[C@H]1C(=O)N[C@@H](C(=O)O)c1ccc(O)cc1 [ISOCOMPLESTATIN],5 µM,pIC50 [4]: 6.30; pIC50 [5]: 5.52; pIC50 [6]: 5.70; pIC50 [7]: 6.30; pIC50 [8]: 5.52; pIC50 [9]: 6.70
6.40,5.30,CN1C(=O)[C@@H](c2cc(Cl)c(O)c(Cl)c2)NC(=O)[C@@H]2NC(=O)[C@@H](c3cc(Cl)c(O)c(Cl)c3)NC(=O)[C@H](NC(=O)C(=O)c3cc(Cl)c(O)c(Cl)c3)Cc3c[nH]c4c(cccc34)-c3cc2cc(c3O)Oc2ccc(cc2)C[C@H]1C(=O)N[C@@H](C(=O)O)c1ccc(O)cc1 [CHLOROPEPTIN],5 µM,
